ChEMBL document CHEMBL1127635, “Thiopyrano[2,3,4-cd]indoles as 5-lipoxygenase inhibitors: synthesis, biological profile, and resolution of 2-[2-[1-(4-chlorobenzyl)-4-methyl-6-[(5-phenylpyridin-2-yl)methoxy]-4,5 -dihydro-1H-thiopyrano[2,3,4-cd]indol-2-yl]ethoxy]butanoic acid” (J Med Chem, 1994)
Each block holds one molecule with its values, some of them ahead of it.

Assays:
Homo sapiens [1] = organism: Homo sapiens; assay: Effect on production of LTB4 in human polymorphonuclear leukocytes; assay type: functional
Summary of the method: (§1)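 LTB4 biosynthesis measured in human polymorphonuclear leukocytes activated with Ca2+ ionophore.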

[2] = molecular target: T1, Polyunsaturated fatty acid 5-lipoxygenase (Homo sapiens, UniProt P09917); assay: In vitro inhibition of human 5-Lipoxygenase.
T1 sequence (P09917 whole entry): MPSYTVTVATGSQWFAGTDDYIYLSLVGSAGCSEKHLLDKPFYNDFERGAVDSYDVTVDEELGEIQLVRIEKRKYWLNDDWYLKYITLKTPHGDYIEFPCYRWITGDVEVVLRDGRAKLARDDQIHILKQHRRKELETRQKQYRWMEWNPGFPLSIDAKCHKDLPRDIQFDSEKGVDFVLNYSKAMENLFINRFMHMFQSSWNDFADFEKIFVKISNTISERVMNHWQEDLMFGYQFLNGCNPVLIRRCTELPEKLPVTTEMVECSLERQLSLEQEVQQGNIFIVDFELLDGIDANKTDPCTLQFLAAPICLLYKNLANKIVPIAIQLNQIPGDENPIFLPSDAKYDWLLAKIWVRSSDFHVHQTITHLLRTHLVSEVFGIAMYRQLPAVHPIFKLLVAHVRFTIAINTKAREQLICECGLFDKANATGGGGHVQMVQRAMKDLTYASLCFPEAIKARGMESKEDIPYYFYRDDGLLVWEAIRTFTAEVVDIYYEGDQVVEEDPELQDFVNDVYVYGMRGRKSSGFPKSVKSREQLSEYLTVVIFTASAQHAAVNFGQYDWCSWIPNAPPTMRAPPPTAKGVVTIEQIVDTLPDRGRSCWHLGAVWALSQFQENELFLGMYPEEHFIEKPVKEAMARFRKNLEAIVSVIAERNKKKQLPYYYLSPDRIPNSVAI
Summary of the method: (§2)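 Spectrophotometric assay following 5-H(P)ETE production by the 100000g supernatant (S100) fraction of insect cells overexpressing human 5-LO.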

[3] = Cmax value in rat plasma when administered 20 mg/kg perorally; assay type: ADME, organism-based; parameters: dose 20 mg/kg, route oral; settings: po
Summary of the method: (§3)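 Rat plasma profiles after dosing the sodium salts either orally at 20 mg/kg in 1% methocel or iv at 5 mg/kg in PEG 200. Bioavailability is calculated as AUCpo/4 × AUCiv.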

[4] = Tmax value in rat plasma when administered 20 mg/kg perorally; assay type: ADME, organism-based; parameters: dose 20 mg/kg, route oral; settings: po; summary of the method: as §3
Rattus norvegicus [5] = assay: Tested for percentage inhibition of dyspnea (0.5 mg/kg po using methocel) by in vivo in hyperactive rat after 4 hours pretreatment; assay type: functional
Summary of the method: (§4)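 Inbred hyperreactive rats pretreated with methysergide 3 mg/kg iv. Drug given at 0.5 mg/kg po in methocel before ovalbumin challenge. Read-out is % inhibition of dyspnea duration versus litter-mate-matched vehicle controls, n = 6.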

[6] = Bioavailability in rat (dose 5 mg/kg i.v.); assay type: ADME, organism-based; settings: in vivo, iv; summary of the method: as §3
Rattus norvegicus [7] = assay: Tested for percentage inhibition of dyspnea (0.5 mg/kg po using methocel) by in vivo in hyperactive rat after 2 hours pretreatment; assay type: functional; summary of the method: as §4
Homo sapiens [8] = organism: Homo sapiens; assay: (§5) Effect on production of LTB4 in human polymorphonuclear (HPMN) leukocytes; assay type: functional; summary of the method: as §1
[9] = molecular target: T1, Polyunsaturated fatty acid 5-lipoxygenase; assay: Tested against 5-lipoxygenase; summary of the method: as §2
Rattus norvegicus [10] = organism: Rattus norvegicus; assay: Tested for effective inhibition of LTB4 with an 8 hr pretreatment; assay type: functional
Homo sapiens [11] = organism: Homo sapiens; assay: Effect on production of LTB4 in human whole blood; assay type: functional
Summary of the method: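 Human whole blood activated with ionophore A23187; inhibition of LTB4 biosynthesis assessed.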

[12] = Tested for inhibition of Ascaris antigen induced bronchoconstriction in the conscious squirrel monkey at 0.3 mg/kg dose (changes in dynamic compliance); assay type: functional
Summary of the method: (§6)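 Allergic conscious squirrel monkeys pretreated with drug for 4 h, then challenged with aerosolized Ascaris antigen (1:25 dilution). Airway resistance (RL) increase and dynamic compliance (Cdyn) decrease recorded; % inhibition versus control, mean ± SEM.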

[13] = Inhibition of Ascaris antigen induced bronchoconstriction in the conscious squirrel monkey at 0.3 mg/kg dose (Change in airway resistance); assay type: functional; summary of the method: as §6
[14] = Inhibition of Ascaris antigen induced bronchoconstriction in the conscious squirrel monkey at 0.1 mg/kg dose (Change in airway resistance); assay type: functional; summary of the method: as §6
Rattus norvegicus [15] = assay: In vivo inhibition of LBT4 in a rat pleurisy model with a 6 h pretreatment time; assay type: functional
Summary of the method: (§7)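 Male Sprague-Dawley rats given 0.4 mL of 0.5% carrageenan in saline intrapleurally 16 h before drug. Drug doses ranged from 3 to 0.3 mg/kg. Intrapleural calcium ionophore challenge 6 h after dosing. LTB4 in pleural exudate measured 1 h later; ED50 derived, n = 6/group.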

[16] = Tested for inhibition of Ascaris antigen induced bronchoconstriction in the conscious squirrel monkey at 0.1 mg/kg dose (changes in dynamic compliance); assay type: functional; summary of the method: as §6
[17] = Tested for inhibition of Ascaris antigen induced bronchoconstriction in the conscious squirrel monkey at 0.3 mg/kg dose (changes in the airway resistance(); assay type: functional; summary of the method: as §6
Rattus norvegicus [18] = assay: In vivo inhibition of LTB4 biosynthesis in a rat pleurisy model with an 6 hr pretreatment time; assay type: functional; summary of the method: as §7
Homo sapiens [19] = organism: Homo sapiens; assay: as §5

IC50 (Homo sapiens [1]; Homo sapiens): 11 nM
IC50 [2]: 105 nM
Structure (SMILES): CC1Cc2c(OCc3ccc(-c4ccccc4)cn3)ccc3c2c(c(CCOCCC(=O)O)n3Cc2ccc(Cl)cc2)S1 (stereo not given)

IC50 (Homo sapiens [1]; Homo sapiens): 12 nM
IC50 [2]: 120 nM
Structure (SMILES): CC[C@H](CSCc1c2c3c(c(OCc4ccc(-c5ccccc5)cn4)ccc3n1Cc1ccc(Cl)cc1)CC(C)S2)C(=O)O (stereo not given in full)

IC50 (Homo sapiens [8]): 10 nM
IC50 [9]: 60 nM
Structure (SMILES): CC1Cc2c(OCc3ccc(-c4ccccc4)cn3)ccc3c2c(c(CCOC(C)c2nnn[nH]2)n3Cc2ccc(Cl)cc2)S1 (stereo not given)

IC50 (Homo sapiens [1]; Homo sapiens): 6 nM
Structure (SMILES): CCC(CSCc1c2c3c(c(OCc4ccc(-c5ccccc5)cn4)ccc3n1Cc1ccc(Cl)cc1)CC(C)S2)C(=O)O (stereo not given)

IC50 (Homo sapiens [1]; Homo sapiens): 200 nM
IC50 [2]: 300 nM
Structure (SMILES): CC1Cc2c(OCc3ccc(-c4ccccc4)cn3)ccc3c2c(c(CC(=O)N(C)C(C)C(=O)O)n3Cc2ccc(Cl)cc2)S1 (stereo not given)

IC50 (Homo sapiens [1]; Homo sapiens): 113 nM
IC50 [2]: 900 nM
Structure (SMILES): CC(=O)N(CCc1c2c3c(c(OCc4ccc(-c5ccccc5)cn4)ccc3n1Cc1ccc(Cl)cc1)CC(C)S2)C(C)C(=O)O (stereo not given)

IC50 (Homo sapiens [1]; Homo sapiens): 20 nM
Structure (SMILES): CC1Cc2c(OCc3ccc(-c4ccccc4)cn3)ccc3c2c(c(CSCC(C)C(=O)O)n3Cc2ccc(Cl)cc2)S1 (stereo not given)

IC50 (Homo sapiens [1]; Homo sapiens): 4.5 nM
IC50 [2]: 22 nM
Structure (SMILES): CC1Cc2c(OCc3ccc(-c4ccccc4)cn3)ccc3c2c(c(CCOC(C)C(=O)NS(C)(=O)=O)n3Cc2ccc(Cl)cc2)S1 (stereo not given)

IC50 (Homo sapiens [1]; Homo sapiens): 15 nM
Structure (SMILES): CC1Cc2c(OCc3ccc(-c4ccccc4)cn3)ccc3c2c(c(CSCC(=O)O)n3Cc2ccc(Cl)cc2)S1 (stereo not given)

IC50 (Homo sapiens [1]): 4 nM
IC50 (Homo sapiens [11]): 1000 nM
IC50 [2]: 8 nM
Structure (SMILES): CCC(OCCc1c2c3c(c(OCc4ccc(-c5ccccc5)cn4)ccc3n1Cc1ccc(Cl)cc1)CC(C)S2)C(=O)O (stereo in doubt; 14g)

IC50 (Homo sapiens [1]): 17 nM
IC50 (Homo sapiens [11]): 4800 nM
IC50 [2]: 80 nM
Structure (SMILES): CCC(OCCc1c2c3c(c(OCc4ccc(-c5ccccc5)cn4)ccc3n1Cc1ccc(Cl)cc1)CC(C)S2)C(=O)O (stereo in doubt; 14h)

IC50 (Homo sapiens [19]): 3 nM
Structure (SMILES): CC(C)(C)Sc1c(CC(C)(C)C(=O)O)n(Cc2ccc(Cl)cc2)c2ccc(OCc3ccc4ccccc4n3)cc12 [QUIFLAPON]
inhibition in vivo at 0.3 mg/kg [17]: 44%
ED50 (Rattus norvegicus [18]): 0.16 mg/kg
inhibition in vivo at 0.3 mg/kg [12]: 46%

The remaining lines, values behind:

Structure (SMILES): CC1Cc2c(OCc3ccc(-c4ccccc4)cn3)ccc3c2c(c(CCOC(C)C(=O)O)n3Cc2ccc(Cl)cc2)S1 (stereo not given)
IC50 (Homo sapiens [1]; Homo sapiens): 5 nM
IC50 [2]: 20 nM
Cmax [3]: 3.8 µM
Tmax [4]: 2 h
Inhibition (Rattus norvegicus [5]): 2%
bioavailability [6]: 35%
Inhibition (Rattus norvegicus [7]): 53%

Structure (SMILES): CC1Cc2c(OCc3ccc(-c4ccccc4)cn3)ccc3c2c(c(CCOCC(=O)O)n3Cc2ccc(Cl)cc2)S1 (stereo not given)
IC50 (Homo sapiens [1]; Homo sapiens): 31 nM

Structure (SMILES): CCC(OCCc1c2c3c(c(OCc4ccc(-c5ccccc5)cn4)ccc3n1Cc1ccc(Cl)cc1)CC(C)S2)C(=O)NS(C)(=O)=O (stereo not given)
IC50 (Homo sapiens [1]; Homo sapiens): 6.5 nM
IC50 [2]: 20 nM
Cmax [3]: 4 µM
Tmax [4]: 4 h
bioavailability [6]: 72%

Structure (SMILES): CC1Cc2c(OCc3ccc(-c4ccccc4)cn3)ccc3c2c(c(COCC(=O)O)n3Cc2ccc(Cl)cc2)S1 (stereo not given)
IC50 (Homo sapiens [1]; Homo sapiens): 17 nM

Structure (SMILES): CC(CC(=O)O)SCc1c2c3c(c(OCc4ccc(-c5ccccc5)cn4)ccc3n1Cc1ccc(Cl)cc1)CC(C)S2 (stereo not given)
IC50 (Homo sapiens [1]; Homo sapiens): 50 nM
IC50 [2]: 70 nM

Structure (SMILES): CC1Cc2c(OCc3ccc(-c4ccccc4)cn3)ccc3c2c(c(CCSC(C)C(=O)O)n3Cc2ccc(Cl)cc2)S1 (stereo not given)
IC50 (Homo sapiens [1]; Homo sapiens): 17 nM

Structure (SMILES): CC1Cc2c(OCc3ccc(-c4ccccc4)cn3)ccc3c2c(c(CCNC(C)C(=O)O)n3Cc2ccc(Cl)cc2)S1 (stereo not given)
IC50 (Homo sapiens [1]; Homo sapiens): 1100 nM
IC50 [2]: 4000 nM

Structure (SMILES): CC1Cc2c(OCc3ccc(-c4ccccc4)cn3)ccc3c2c(c(CC(C)(C)Cc2nnn[nH]2)n3Cc2ccc(Cl)cc2)S1 (stereo not given)
IC50 (Homo sapiens [8]): 8 nM
ED50 (Rattus norvegicus [10]): 1.9 mg/kg

Structure (SMILES): CC1Cc2c(OCc3ccc(-c4ccccc4)cn3)ccc3c2c(c(CCOC(C)(C)C(=O)O)n3Cc2ccc(Cl)cc2)S1 (stereo not given)
IC50 (Homo sapiens [1]; Homo sapiens): 7 nM
IC50 [2]: 50 nM

Structure (SMILES): CC1Cc2c(OCc3ccc(-c4ccccc4)cn3)ccc3c2c(c(COCCC(=O)O)n3Cc2ccc(Cl)cc2)S1 (stereo not given)
IC50 (Homo sapiens [1]; Homo sapiens): 65 nM
IC50 [2]: 250 nM

Structure (SMILES): CC[C@@H](CSCc1c2c3c(c(OCc4ccc(-c5ccccc5)cn4)ccc3n1Cc1ccc(Cl)cc1)CC(C)S2)C(=O)O (stereo not given in full)
IC50 (Homo sapiens [1]; Homo sapiens): 7 nM
IC50 [2]: 40 nM

Structure (SMILES): CC1Cc2c(OCc3ccc(-c4ccccc4)cn3)ccc3c2c(c(CSCCC(=O)O)n3Cc2ccc(Cl)cc2)S1 (stereo not given)
IC50 (Homo sapiens [1]; Homo sapiens): 10 nM
IC50 [2]: 55 nM

Structure (SMILES): CCC(OCCc1c2c3c(c(OCc4ccc(-c5ccccc5)cn4)ccc3n1Cc1ccc(Cl)cc1)CC(C)S2)C(=O)O (stereo in doubt; 14d)
IC50 (Homo sapiens [1]): 7 nM
IC50 (Homo sapiens [11]): 3800 nM
IC50 [2]: 22 nM
inhibition in vivo at 0.3 mg/kg [12]: 100%
inhibition in vivo at 0.3 mg/kg [13]: 100%
Cmax [3]: 5.5 µM
Tmax [4]: 6 h
Inhibition (Rattus norvegicus [5]): 51%
inhibition in vivo at 0.1 mg/kg [14]: 89%
ED50 (Rattus norvegicus [15]): 0.65 mg/kg
bioavailability [6]: 88%
inhibition in vivo at 0.1 mg/kg [16]: 68%
Inhibition (Rattus norvegicus [7]): 55%

Structure (SMILES): CCC(OCCc1c2c3c(c(OCc4ccc(-c5ccccc5)cn4)ccc3n1Cc1ccc(Cl)cc1)CC(C)S2)C(=O)O (stereo in doubt; 14e)
IC50 (Homo sapiens [1]): 3.5 nM
IC50 (Homo sapiens [11]): 1800 nM
IC50 [2]: 13 nM

Structure (SMILES): CCC(OCCc1c2c3c(c(OCc4ccc(-c5ccccc5)cn4)ccc3n1Cc1ccc(Cl)cc1)CC(C)S2)C(=O)O (stereo in doubt; 14f)
IC50 (Homo sapiens [1]): 10 nM
IC50 (Homo sapiens [11]): 16000 nM
IC50 [2]: 150 nM

Structure (SMILES): CC(c1cc2ccccc2s1)N(O)C(N)=O (stereo not given) [ZILEUTON]
IC50 (Homo sapiens [11]; Homo sapiens, Blood): 2000 nM
IC50 (Homo sapiens [8]): 1060 nM
